Source: ChEMBL document CHEMBL3425463, “The quassinoid isobrucein B reduces inflammatory hyperalgesia and cytokine production by post-transcriptional modulation” (J Nat Prod, 2015)
Calls of active or inactive are those of the source. No cut-off for these calls is given here.

Assays:
RAW264.7 [1] = experiment: Inhibition of luminescence emission in mouse RAW264.7 cells transfected with luciferase plasmid containing universal promoter PKG at 70 uM after 6 hrs by luciferase reporter gene assay; type: functional, cell-based
Method in brief: (§1)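 RAW 264.7 cells (5 × 10^5/well) in RPMI-1640 with 2% FBS, transfected with a PGK-promoter luciferase plasmid (1 μg/well) for 6 h at 37 °C, 5% CO2. Then treated 6 h with drug, dexamethasone 1 mM, pyrrolidine dithiocarbamate 500 μM or cycloheximide 70 μM. Cells lysed in Tris/NaCl/Tween buffer, pH 7.5, and luminescence read.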

Mus musculus [2] = experiment: Inhibition of protein synthesis in carrageenan-induced mechanical inflammatory hyperalgesia male C57BL/6 mouse model assessed as inhibition of TNF production in inflamed tissue at 20 mg/kg, sc […] challenge and measured after 3 hrs by ELISA; type: functional, organism-based; parameters: dose 20 mg/kg
Mus musculus [3] = experiment: Inhibition of protein synthesis in carrageenan-induced mechanical inflammatory hyperalgesia male C57BL/6 mouse model assessed as inhibition of IL-1beta production in inflamed tissue at 20 mg/kg, sc […] challenge and measured after 3 hrs by ELISA; type: functional, organism-based; parameters: dose 20 mg/kg
RAW264.7 [4] = experiment: Antiinflammatory activity against mouse RAW264.7 cells assessed as reduction of LPS-induced TNF mRNA expression cells at 1 mM treated 30 mins before LPS challenge measured after 3 hrs by qRT-PCR analysis; type: functional, cell-based
Method in brief: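 RAW 264.7 macrophages (1.5 × 10^6 cells/well) in supplemented RPMI-1640 were pretreated with vehicle, test compound or dexamethasone (1 mM) before LPS stimulation. Cells were lysed in TRIzol, and TNF mRNA was measured by quantitative real-time PCR with GAPDH primers. Stock in DMSO diluted in RPMI-1640, final DMSO ≤0.5%.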

RAW264.7 [5] = experiment: Inhibition of luminescence emission in mouse RAW264.7 cells transfected with luciferase plasmid containing universal promoter PKG at 1 mM after 6 hrs by luciferase reporter gene assay; type: functional, cell-based
Method in brief: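 RAW 264.7 cells (5 × 10^5/well) in RPMI-1640 with 2% FBS were transfected with pmirGLO dual-luciferase plasmid (1 μg/well, PGK universal promoter) by FuGene 6 for 6 h at 37 °C, 5% CO2. Compound was added ([…] as printed) and incubated 6 h. Cells were lysed in TNT buffer, and luciferin luminescence was read. Controls: dexamethasone, PDTC, cycloheximide.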

RAW264.7 [6] = experiment: Inhibition of luminescence emission in mouse RAW264.7 cells transfected with luciferase plasmid containing universal promoter PKG at 500 uM after 6 hrs by luciferase reporter gene assay; type: functional, cell-based; method in brief: as §1
RAW264.7 [7] = experiment: Inhibition of LPS-induced NF-kappaB activation in mouse RAW264.7 cells assessed as reduction luminescence emission at 0.001 to 10 uM pretreated 30 mins before LPS challenge measured after 4 hrs by luciferase reporter gene assay; type: cell-based
Method in brief: (§2)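 RAW 264.7 NF-κB-luciferase reporter cells pretreated 30 min (0.001−10 μM) before stimulus: LPS 1 μg/mL, PGN 10 μg/mL, TNF 10 ng/mL or PMA 1 μg/mL. Cells lysed at 4 h; luciferin added, luminescence read. Expressed relative to stimulus alone set at 100%. Dexamethasone 1 mM control. n = 4–5.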

RAW264.7 [8] = experiment: Inhibition of PGN-induced NF-kappaB activation in mouse RAW264.7 cells assessed as reduction luminescence emission at 0.001 to 10 uM pretreated 30 mins before LPS challenge measured after 4 hrs by luciferase reporter gene assay; type: cell-based; method in brief: as §2
RAW264.7 [9] = experiment: Inhibition of TNF-induced NF-kappaB activation in mouse RAW264.7 cells assessed as reduction luminescence emission at 0.001 to 10 uM pretreated 30 mins before LPS challenge measured after 4 hrs by luciferase reporter gene assay; type: cell-based; method in brief: as §2
RAW264.7 [10] = experiment: Inhibition of PMA-induced NF-kappaB activation in mouse RAW264.7 cells assessed as reduction luminescence emission at 0.001 to 10 uM pretreated 30 mins before LPS challenge measured after 4 hrs by luciferase reporter gene assay; type: cell-based; method in brief: as §2
RAW264.7 [11] = experiment: Inhibition of NF-kappaB-mediated IkappaBalpha degradation in LPS-induced mouse RAW264.7 cells at 10 uM treated 30 mins before LPS challenge by Western blot analysis; type: cell-based
Method in brief: (§3)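 RAW 264.7 cells treated before LPS. Cytoplasmic and nuclear fractions made by hypotonic/high-salt (420 mM NaCl) lysis; Bradford protein assay; 12% SDS-PAGE. Blots: IκB-α (1:1000) on cytoplasmic and p65 (1:300) on nuclear extracts, ECL detection. Nucleophosmin and actin as fraction markers; bands normalized to medium control.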

RAW264.7 [12] = experiment: Inhibition of LPS-induced NF-kappaB p65 translocation into nucleus in mouse RAW264.7 cells at 10 uM treated 30 mins before LPS challenge by Western blot analysis; type: cell-based; method in brief: as §3
RAW264.7 [13] = experiment: Antiinflammatory activity against mouse RAW264.7 cells assessed as reduction of LPS-induced TNF mRNA expression cells at 10 uM treated 30 mins before LPS challenge measured after 3 hrs by qRT-PCR analysis; type: functional, cell-based
RAW264.7 [14] = experiment: Inhibition of luminescence emission in mouse RAW264.7 cells transfected with luciferase plasmid containing universal promoter PKG at 0.1 to 10 uM after 6 hrs by luciferase reporter gene assay; type: functional, cell-based; method in brief: as §1
Mus musculus [15] = experiment: Antihyperalgesic activity in sc dosed male C57BL/6 mouse assessed as reduction in carrageenan-induced mechanical inflammatory hyperalgesia […] and measured after 3 hrs; type: functional, organism-based
Mus musculus [16] = experiment: Antihyperalgesic activity in male C57BL/6 mouse assessed as reduction in carrageenan-induced mechanical inflammatory hyperalgesia at 5 mg/kg, […] and measured after 3 hrs; type: functional, organism-based; parameters: dose 5 mg/kg
Mus musculus [17] = experiment: Antiinflammatory activity in carrageenan-induced mechanical inflammatory hyperalgesia male C57BL/6 mouse model assessed as inhibition of IL-1beta production in inflamed tissue at 5 mg/kg, […] and measured after 3 hrs; type: functional, organism-based; parameters: dose 5 mg/kg
Mus musculus [18] = experiment: Antiinflammatory activity in carrageenan-induced mechanical inflammatory hyperalgesia male C57BL/6 mouse model assessed as inhibition of KC/CXCL1 production in inflamed tissue at 5 mg/kg, […] and measured after 3 hrs; type: functional, organism-based; parameters: dose 5 mg/kg
Mus musculus [19] = experiment: Antiinflammatory activity in carrageenan-induced mechanical inflammatory hyperalgesia male C57BL/6 mouse model assessed as inhibition of TNF level production in inflamed tissue at 5 mg/kg, […] and measured after 3 hrs; type: functional, organism-based; parameters: dose 5 mg/kg
RAW264.7 [20] = experiment: Antiinflammatory activity against mouse RAW264.7 cells assessed as reduction of LPS-induced TNF production compound pretreated 30 mins of LPS challenge measured after 4 hrs by ELISA; type: functional, cell-based
RAW264.7 [21] = experiment: Antiinflammatory activity against mouse RAW264.7 cells assessed as reduction of LPS-induced IL-1beta production compound pretreated 30 mins of LPS challenge measured after 4 hrs by ELISA; type: functional, cell-based
RAW264.7 [22] = experiment: Antiinflammatory activity against mouse RAW264.7 cells assessed as reduction of LPS-induced KC/CXCL1 production compound pretreated 30 mins of LPS challenge measured after 4 hrs by ELISA; type: functional, cell-based
[23] = system: peritoneal macrophages (Mus musculus); experiment: Cytotoxicity against mouse peritoneal macrophages assessed as cell viability at 0.001 to 10 uM pretreated 30 mins by MTT assay in presence of LPS

C[C@@H]1C[C@@H]([C@H](O)CC2CC(=O)NC(=O)C2)C(=O)[C@@H](C)C1
inhibition (RAW264.7 [1]): Active | inhibition (Mus musculus [2]): inactive | inhibition (Mus musculus [3]): Active

C[C@@H]1C[C@H]2[C@@H]3CCC4=CC(=O)C=C[C@]4(C)[C@@]3(F)[C@@H](O)C[C@]2(C)[C@@]1(O)C(=O)CO
inhibition (RAW264.7 [4]): Active | inhibition (RAW264.7 [5]): inactive

S=C(S)N1CCCC1
inhibition (RAW264.7 [6]): inactive

COC(=O)[C@@]12OC[C@]34[C@H]([C@@H](O)[C@@H]1O)[C@@]1(C)[C@H](O)C(=O)C=C(C)[C@@H]1C[C@H]3OC(=O)[C@H](OC(C)=O)[C@@H]24 [ISOBRUCEIN B]
inhibition (RAW264.7 [7]): Dose-dependent effect | inhibition (RAW264.7 [8]): Dose-dependent effect | inhibition (RAW264.7 [9]): Dose-dependent effect | inhibition (RAW264.7 [10]): Dose-dependent effect | Activity (RAW264.7 [11]): inactive | Activity (RAW264.7 [12]): inactive | inhibition (RAW264.7 [13]): inactive | inhibition (RAW264.7 [14]): Active | Activity (Mus musculus [15]): Dose-dependent effect | inhibition (Mus musculus [16]): Active | inhibition (Mus musculus [17]): Active | inhibition (Mus musculus [18]): Active | inhibition (Mus musculus [19]): inactive | inhibition (RAW264.7 [20]): Active | inhibition (RAW264.7 [21]): Active | inhibition (RAW264.7 [22]): Active | Activity [23]: Non-toxic
